Measured values reported in publication PMC6039259 (Nature medicine, 2018).

Experiments:
[1] = system: primary astrocytes; assay: A1 astrocyte induction by α-syn PFF-MCM in primary astrocytes; assay type: cell-based, mouse
Method in brief: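 Primary microglia and astrocytes come from P1 CD1 mouse whole brains. Mixed glia are grown 13 days, then split by CD11b positive selection: the bound fraction is microglia and the pour-off is astrocytes. Microglia get α-syn PFF with PBS or test compound (1 μM). Their conditioned medium is applied to astrocytes for 24 hrs, and GFAP is measured by immunoblot.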

[2] = system: α-syn PFF injected C57BL6 mice; assay: Intrastriatal α-syn PFF mouse model of sporadic PD; assay type: in vivo
[3] = system: human DA neurons; assay: α-syn PFF-ACM toxicity in human DA neurons; assay type: cell-based; conditions: NLY01 applied to the α-syn PFF treated microglia; alamarBlue, LDH, trypan blue, 5 days
[4] = system: human dopaminergic (DA) neurons; assay: Direct α-syn PFF toxicity in human DA neurons; assay type: cell-based; conditions: direct treatment of DA neurons, NLY01 1 µM, human α-syn PFF 5 µg/ml
Method in brief: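 Viability is read three ways: alamarBlue per kit protocol, LDH activity in culture medium measured spectrophotometrically, and trypan blue counting. For trypan blue, neurons are trypsin-dissociated to single cells and mixed 1:1 with dye. Live and dead cells are counted on an automated cell counter, with three wells per condition.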

[5] = system: primary microglia; assay: α-syn PFF-induced activation of primary microglia; assay type: cell-based, mouse
Method in brief: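 Primary mouse microglia, CD11b-selected from P1 mixed glia, are pretreated with test compound (1 μM), then given α-syn PFF (1 μg/ml). PFF is endotoxin-depleted recombinant mouse α-syn, stirred a week at 37 °C and sonicated. For qPCR, total RNA is normalized to β-actin by 2^−ΔΔCt, with n=3 independent cultures. Cytokines in medium collected 18 hrs post-PFF are measured by mouse cytokine ELISA array.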

[6] = NLY01 accumulation in brain / BBB penetration; assay type: in vivo, mice
[7] = system: murine primary cortical cultures; assay: α-syn PFF-ACM toxicity in murine primary cortical neurons; assay type: cell-based, mouse
Method in brief: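 Cortical neurons from E15.5 CD1 embryos are grown in B-27 Neurobasal medium on poly-L-lysine. ACM is made by giving astrocytes 24 h of α-syn PFF-MCM, with or without test compound on the microglia. It is collected with protease inhibitors, concentrated about 50X (10 kDa cutoff) and dosed at 15 μg/ml total protein. Nuclei are stained with Hoechst (7 μM) and PI (2 μM) and counted by computer, relative to control wells.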

[8] = system: astrocytes of ventral midbrain; assay: qPCR of astrocytes from ventral midbrain of α-syn PFF injected mice; assay type: in vivo
[9] = target: human recombinant GLP-1R (Homo sapiens, UniProt P43220); assay: cAMP production in GLP-1R transfected HEK-293/CRE-LUC/GLP1R cells; assay type: cell-based
Chain of human recombinant GLP-1R (P43220 24-463): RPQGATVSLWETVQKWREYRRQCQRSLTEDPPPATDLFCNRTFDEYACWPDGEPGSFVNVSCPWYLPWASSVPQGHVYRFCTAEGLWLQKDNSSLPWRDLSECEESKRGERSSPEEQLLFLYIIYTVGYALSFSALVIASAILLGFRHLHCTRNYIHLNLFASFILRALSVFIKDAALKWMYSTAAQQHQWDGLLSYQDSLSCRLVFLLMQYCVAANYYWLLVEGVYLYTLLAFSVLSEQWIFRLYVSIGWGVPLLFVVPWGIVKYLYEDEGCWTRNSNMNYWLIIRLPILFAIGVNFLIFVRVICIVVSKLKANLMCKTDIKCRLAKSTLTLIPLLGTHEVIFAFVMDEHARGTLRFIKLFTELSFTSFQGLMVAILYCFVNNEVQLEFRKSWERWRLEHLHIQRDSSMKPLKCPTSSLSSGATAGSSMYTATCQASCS

[10] = system: hA53T α-syn Tg mice; assay: hA53T α-synuclein transgenic mouse model; assay type: in vivo
[11] = 3 mg/kg s.c. twice a week for five months

Substance: His-Gly-Glu-Gly-Thr-Phe-Thr-Ser-Asp-Leu-Ser-Lys-Gln-Met-Glu-Glu-Glu-Ala-Val-Arg-Leu-Phe-Ile-Glu-Trp-Leu-Lys-Asn-Gly-Gly-Pro-Ser-Ser-Gly-Ala-Pro-Pro-Pro-Ser-Cys(PEG50K)-NH2 [NLY01, pegylated [Cys^40]Exendin-4]
- α-syn PFF-MCM induced GFAP ([1]; NLY01 1 μM, 24 hrs, immunoblot): blocked
- induction of A1 astrocytic specific markers ([1]; NLY01 treatment of microglia, but not that of astrocytes): prevents
- Triton X-100 insoluble α-syn and p-α-syn ser129, western blot [2, 11]: significantly reduces
- α-syn PFF induced reduction in striatal TH immunoreactivity and striatal TH and DAT protein [2, 11]: rescued
- p-α-syn ser129 immunoreactivity in striatum, ventral midbrain and TH neurons ([2]; 3 mg/kg s.c. twice a week for five months, from one month after α-syn PFF): significantly reduces
- α-syn PFF induced loss of TH and Nissl positive neurons in the SNpc ([2]; 3 mg/kg s.c. twice a week for five months, n=10): prevented
- ipsilateral amphetamine induced rotation ([2]; 5 mg/kg amphetamine i.p., six months after α-syn PFF): prevented
- α-syn PFF induced GFAP immunoreactivity and GFAP level in the ventral midbrain ([2]; immunohistochemistry and western blot): blocked
- α-syn PFF induced mRNA for Il1a, Il1b, Tnfα, C1qa, Il6 in ventral midbrain ([2]; qPCR, n=4): blocked
- behavioral deficits in accelerating rotarod test and pole test ([2]; six months after α-syn PFF): significantly reduces the behavioral deficits
- contralateral forepaw touches, cylinder test ([2]; six months after α-syn PFF): restored
- increase in grooming time and reduction in rearing, cylinder test ([2]; six months after α-syn PFF): restored
- Iba-1 immunoreactivity and microglial density in the SNpc ([2]; six months post injection): significantly reduces
- α-syn PFF-ACM induced cell death [3]: significantly prevents
- protection against α-syn PFF induced cell death (alamarBlue, LDH, trypan blue) [4]: fails to protect
- uptake of α-syn PFF in microglia [5]: does not interfere
- α-syn PFF induced C1q and TNFα release into media, western blot ([5]; NLY01 1 µM pretreatment): significantly inhibited
- α-syn PFF induced protein levels of IL-1α, TNFα, IL-1ß, C1q, ELISA ([5]; NLY01 1 μM pretreatment, MCM 18 hrs after α-syn PFF): reduced
- α-syn PFF induced mRNA for Il1a, Il1b, Tnfα, C1qa, Il6, qPCR ([5]; NLY01 1 μM pretreatment, α-syn PFF 1 μg/ml): significantly reduces
- α-syn PFF induced cytokines (IL-1α, TNFα, IL-1ß, IL-6, leptin), ELISA cytokine array ([5]; primary microglia, α-syn PFF 1 µg/ml): reduces
- NF-kB pathway ([5]; α-syn PFF-induced NF-kB nuclear translocation and phosphorylation): inhibits
- brain levels ([6]; ten-month-old hA53T Tg mice, 3 mg/kg): reaches high brain levels
- blood-brain barrier penetration ([6]; wild type (WT) mice): efficiently penetrates the blood-brain barrier
- α-syn PFF-ACM induced cell death ([7]; NLY01 (1 µM) applied to the α-syn PFF treated microglia, Hoechst/PI, 48 hrs): significantly prevents
- p-α-syn ser129 levels induced by α-syn PFF-ACM ([7]; pretreatment of NLY01 in microglia): significantly reduced
- α-syn PFF induced A1 astrocyte specific transcripts [8]: prevented
- induction of C3 mRNA in isolated astrocytes ([8]; n=4): blocks
- biologic activity in vitro relative to Exendin-4 [9]: comparable biologic activity
- prolongation of lifespan ([10]; 3 mg/kg s.c. twice a week from six months of age, n=20): over 100 days
- p-α-syn ser129 immunoreactivity, aggregated α-syn and ubiquitin immunoreactivity ([10]; 3 mg/kg, brainstem): reduction
- microglial and astrocytic activation (Iba-1, GFAP immunoreactivity) ([10]; brainstem): significantly attenuates
- increase of C3 mRNA ([10]; ten-month-old hA53T α-syn Tg mice): prevented
